The source made the active and inactive calls. The rule behind the calls is not given here.
Assays:
[1] = Binding affinity to Co2+ ion assessed as pM value by spectrophotometric titration method
[2] = Toxicity in Sprague-Dawley rat assessed as induction of histopathological changes in pancreas at 25 to 116 mg/kg, po dosed daily for 4 weeks during chronic 4 week toxicity test; assay type: organism-based; conditions: in vivo, 672 h
[3] = Drug level in rat adrenal gland at 150 umol/kg, po measured measured up to 6 hrs by LC-MS/MS analysis; assay type: ADME, organism-based; conditions: in vivo
Outline: (§1)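 Single oral dose of 150 μmol/kg to SD rats, half male and half female, n=6 per group. Rats decapitated at 10 min, 30 min, 2 h and 6 h. Tissues dissected, saline-washed, weighed and homogenised in acetonitrile/water 1:9 (125 mg/mL). Drug level measured against plasma; mean ± SE.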

[4] = Toxicity in Sprague-Dawley rat assessed as induction of histopathological changes in pancreas at 25 to 116 mg/kg, po dosed daily for 4 weeks and measured after additional 4 weeks period in absence of drug; assay type: organism-based; conditions: in vivo, 672 h
[5] = Binding affinity to Co2+ ion assessed as affinity constant by spectrophotometric titration method
Cytochrome P450 3A5 = Cytochrome P450 3A5 (Homo sapiens, UniProt P20815); test: Inhibition of CYP3A5 in human liver microsomes; assay type: ADME
Sequence of Cytochrome P450 3A5 (P20815 whole entry): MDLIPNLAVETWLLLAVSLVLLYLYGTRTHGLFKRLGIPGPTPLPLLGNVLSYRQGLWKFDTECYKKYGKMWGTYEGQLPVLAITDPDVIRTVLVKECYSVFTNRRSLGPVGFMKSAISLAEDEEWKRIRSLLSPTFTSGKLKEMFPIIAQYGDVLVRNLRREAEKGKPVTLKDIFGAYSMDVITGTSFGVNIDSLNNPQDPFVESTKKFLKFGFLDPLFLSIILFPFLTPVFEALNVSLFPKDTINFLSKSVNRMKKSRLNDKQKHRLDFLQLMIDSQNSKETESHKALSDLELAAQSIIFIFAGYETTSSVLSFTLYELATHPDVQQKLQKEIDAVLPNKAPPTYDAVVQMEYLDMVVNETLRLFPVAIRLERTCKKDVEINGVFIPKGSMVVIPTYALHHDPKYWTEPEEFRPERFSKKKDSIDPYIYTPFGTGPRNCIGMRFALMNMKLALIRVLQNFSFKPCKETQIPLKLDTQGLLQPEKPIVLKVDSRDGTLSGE

[6] = Binding affinity to Al3+ ion assessed as affinity constant by spectrophotometric titration method
[7] = Toxicity in Sprague-Dawley rat assessed as induction of histopathological changes in thymus at 25 to 116 mg/kg, po dosed daily for 4 weeks and measured after additional 4 weeks period in absence of drug; assay type: organism-based; conditions: in vivo, 672 h
[8] = Drug level in rat kidney at 150 umol/kg, po measured measured up to 6 hrs by LC-MS/MS analysis; assay type: ADME, organism-based; conditions: in vivo
Outline: as §1

[9] = Drug metabolism in human liver microsomes assessed as oxidative metabolism incubated for 1 hr relative to deferiprone; assay type: ADME, Microsome
Rattus norvegicus [10] = test: Iron scavenging activity in 59Fe-ferritin-loaded rat assessed as iron mobilization level at 150 umol/kg, po dosed 1 hr after 59Fe-ferritin injection and measured 24 hrs after 59Fe-ferritin injection by gamma counting method relative to control; assay type: functional, organism-based
Outline: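 Male SD rats, 300 g, fasted overnight, given about 1 μC 59Fe-ferritin i.v. under isoflurane. Chelator gavaged 1 h later, then rats housed in metabolic cages; food returned 1 h after dosing. Killed 24 h after 59Fe-ferritin. Urine, faeces, liver and gut gamma-counted. 8 rats per condition.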

Mus musculus [11] = test: Toxicity in mouse assessed as reduction in lymphocytes counts at 200 mg/kg, po dosed once daily for 2 months as 5 days per week schedule; conditions: in vivo, 120 h
[12] = Drug metabolism in rat bile assessed as (2S,3S,4S,5R,6S)-6-[[1-[(1R)-1-benzyl-2-hydroxyethyl]-2-methyl-4-oxo-3-pyridyl]oxy]-3,4,5-trihydroxy-tetrahydropyran-2-carboxylic acid formation at 150 umol/kg, po by LC/TOF/MS/MS analysis; assay type: ADME, organism-based; conditions: in vivo
Outline: (§2)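 Bile collected from rats after an oral dose of 150 μmol/kg. Metabolites characterised by β-glucuronidase hydrolysis and LC-TOFMS/MS. M2/M1 ratio followed over 8 h.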

[13] = Drug metabolism in rat bile assessed as (2S,3S,4S,5R,6R)-3,4,5-trihydroxy-6-[(2R)-2-(3-hydroxy-2-methyl-4-oxo-1-pyridyl)-3-phenylpropoxy]tetrahydropyran-2-carboxylic acid formation at 150 umol/kg, po by LC/TOF/MS/MS analysis; assay type: ADME, organism-based; conditions: in vivo
Outline: as §2

[14] = Binding affinity to Mg2+ ion assessed as affinity constant by spectrophotometric titration method
Rattus norvegicus [15] = test: Iron scavenging activity in iron-overloaded rat assessed as iron removal efficacy at 75 to 1200 umol/kg, po; assay type: functional, organism-based
Outline: (§3)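 Male SD rats (300 g), fasted overnight, given about 1 μC 59Fe-ferritin i.v. under isoflurane; chelator by oral gavage 1 h later; doses 75, 150, 300, 600 and 1200 μmol/kg. Rats housed in metabolic cages, food returned 1 h post-dose; killed 24 h after ferritin injection. Urine, faeces, liver and gut gamma-counted. Iron removal expressed as % efficacy.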

Mus musculus [16] = test: Toxicity in mouse assessed as effect on platelet population at 200 mg/kg, po dosed once daily for 2 months as 5 days per week schedule; conditions: in vivo, 120 h
[17] = Acid dissociation constant, pKa2 of the compound over pH 1.8 to 11.0 by spectrophotometric titration method; assay type: physicochemical
Outline: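 Automated spectrophotometric titration with 0.1 M KOH in 0.1 pH-unit steps. Reading accepted as stable when drift was <0.01 pH unit after a 1.5 min incubation. 10 mm path length cuvette. Spectra fitted by computer to obtain the pKa values.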

[18] = Binding affinity to Zn2+ ion assessed as affinity constant by spectrophotometric titration method
[19] = AUC (0 to infinity) in Sprague-Dawley rat at 150 umol/kg, po measured up to 1440 mins by LC/MS/MS analysis; assay type: ADME, organism-based; parameters: dose 150 umol/kg, route oral, time infinity; conditions: in vivo, 24 h
[20] = Toxicity in Sprague-Dawley rat assessed as induction of mortality at 200 mg/kg, po dosed once daily for 2 months as 5 days per week schedule; assay type: organism-based; conditions: in vivo, 120 h
[21] = Apparent volume of distribution in Sprague-Dawley rat at 600 umol/kg, po measured up to 1440 mins by LC/MS/MS analysis; assay type: ADME, organism-based; conditions: in vivo, 24 h
[22] = Drug level in rat liver at 150 umol/kg, po measured measured up to 6 hrs by LC-MS/MS analysis; assay type: ADME, organism-based; conditions: in vivo
Outline: as §1

Mus musculus [23] = test: Toxicity in mouse assessed as increase in reticulocyte population at 200 mg/kg, po dosed once daily for 2 months as 5 days per week schedule; conditions: in vivo, 120 h
Rattus norvegicus [24] = test: Iron scavenging activity in iron-overloaded rat assessed as iron removal efficacy at 75 to 1200 umol/kg, po relative to control; assay type: functional
Outline: as §3

[25] = AUC (0 to infinity) in Sprague-Dawley rat at 300 umol/kg, po measured up to 1440 mins by LC/MS/MS analysis; assay type: ADME, organism-based; parameters: dose 300 umol/kg, time infinity, route oral; conditions: in vivo, 24 h
[26] = Toxicity in iron-overloaded rat assessed as induction of mortality at 75 to 1200 umol/kg, po; conditions: in vivo
[27] = Cmax in Sprague-Dawley rat at 75 umol/kg, po measured up to 1440 mins by LC/MS/MS analysis; assay type: ADME, organism-based; parameters: dose 75 umol/kg, route oral; conditions: in vivo
[28] = Drug level in rat stomach at 150 umol/kg, po measured measured up to 6 hrs by LC-MS/MS analysis; assay type: ADME, organism-based; conditions: in vivo
Outline: as §1

Cytochrome P450 3A4 = Cytochrome P450 3A4 (Homo sapiens, UniProt P08684); test: Inhibition of CYP3A4 in human liver microsomes; assay type: ADME
Sequence of Cytochrome P450 3A4 (P08684 whole entry): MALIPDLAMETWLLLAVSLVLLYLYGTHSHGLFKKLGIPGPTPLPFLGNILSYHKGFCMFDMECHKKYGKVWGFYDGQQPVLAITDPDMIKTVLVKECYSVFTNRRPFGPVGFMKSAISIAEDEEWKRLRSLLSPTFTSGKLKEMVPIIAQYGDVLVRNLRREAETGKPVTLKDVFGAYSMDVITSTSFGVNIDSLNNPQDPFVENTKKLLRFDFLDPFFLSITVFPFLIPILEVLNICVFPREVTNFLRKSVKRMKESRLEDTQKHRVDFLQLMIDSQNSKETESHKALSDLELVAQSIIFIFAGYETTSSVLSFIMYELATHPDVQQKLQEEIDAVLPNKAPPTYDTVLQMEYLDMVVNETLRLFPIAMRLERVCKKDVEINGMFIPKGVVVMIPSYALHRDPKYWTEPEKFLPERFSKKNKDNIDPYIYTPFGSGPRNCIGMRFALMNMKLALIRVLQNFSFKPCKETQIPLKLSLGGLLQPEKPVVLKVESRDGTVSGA

Cc1c(O)c(O)cc[n+]1[C@@H](CO)Cc1ccccc1.[Cl-]
pM [1]: 6.17 | Activity [2]: Toxic | Drug uptake [3]: Not Active | Activity [4]: Non-Toxic | log K [5]: 6.6 | IC50 (Cytochrome P450 3A5): > 200 µM | K [6]: 13 pM | log K [6]: 12.2 | Activity [7]: Non-Toxic | Drug uptake [8]: Not Active | Drug metabolism [9]: Metabolite_Detected | Activity (Rattus norvegicus [10]): Active | Activity (Mus musculus [11]): Non-Toxic | Drug metabolism [12]: Metabolite_Detected | Drug metabolism [13]: Metabolite_Detected | log K [14]: 9.12 | Activity (Rattus norvegicus [15]): Dose-dependent effect | Activity (Mus musculus [16]): Non-Toxic | pKa [17]: 9.9 | K [18]: 6.15 pM | log K [18]: 7.05 | AUC [19]: 37700 ng·h/mL | Activity [20]: Non-Toxic | Vz [21]: 4.29 L/kg | Drug uptake [22]: Not Active | Activity (Mus musculus [23]): Non-Toxic | Activity (Rattus norvegicus [24]): 3.6 - 48.5% | AUC [25]: 89800 ng·h/mL | Activity [26]: Non-Toxic | Cmax [27]: 8670 ng/mL | Drug uptake [28]: Not Active | IC50 (Cytochrome P450 3A4): > 200 µM
